We go through four compounds from ChEMBL document CHEMBL1124558, “Differential effects of a series of hydroxamic acid derivatives on 5-lipoxygenase and cyclooxygenase from neutrophils and 12-lipoxygenase from platelets and their in vivo effects on inflammation and anaphylaxis” (J Med Chem, 1989).

One assay concerns the target T1, Cyclooxygenase (Rattus norvegicus, UniProt P35355+Q63921).
T1 sequence (P35355 whole entry): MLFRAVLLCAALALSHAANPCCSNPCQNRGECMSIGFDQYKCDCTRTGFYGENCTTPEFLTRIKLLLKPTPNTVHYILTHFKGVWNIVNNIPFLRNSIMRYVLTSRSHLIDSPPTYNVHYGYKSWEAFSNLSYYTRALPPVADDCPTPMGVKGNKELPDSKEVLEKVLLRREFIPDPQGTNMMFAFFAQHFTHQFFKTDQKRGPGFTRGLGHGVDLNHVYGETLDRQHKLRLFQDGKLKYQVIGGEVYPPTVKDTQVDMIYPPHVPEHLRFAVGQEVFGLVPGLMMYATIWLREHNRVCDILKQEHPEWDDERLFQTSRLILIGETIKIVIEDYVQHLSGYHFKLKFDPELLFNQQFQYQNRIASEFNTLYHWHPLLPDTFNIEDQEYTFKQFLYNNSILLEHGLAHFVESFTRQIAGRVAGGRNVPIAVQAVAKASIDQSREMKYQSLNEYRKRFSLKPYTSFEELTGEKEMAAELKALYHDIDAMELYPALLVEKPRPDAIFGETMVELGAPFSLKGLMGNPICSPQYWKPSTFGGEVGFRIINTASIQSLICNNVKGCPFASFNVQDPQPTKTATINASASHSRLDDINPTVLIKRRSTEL
T1 sequence (Q63921 whole entry): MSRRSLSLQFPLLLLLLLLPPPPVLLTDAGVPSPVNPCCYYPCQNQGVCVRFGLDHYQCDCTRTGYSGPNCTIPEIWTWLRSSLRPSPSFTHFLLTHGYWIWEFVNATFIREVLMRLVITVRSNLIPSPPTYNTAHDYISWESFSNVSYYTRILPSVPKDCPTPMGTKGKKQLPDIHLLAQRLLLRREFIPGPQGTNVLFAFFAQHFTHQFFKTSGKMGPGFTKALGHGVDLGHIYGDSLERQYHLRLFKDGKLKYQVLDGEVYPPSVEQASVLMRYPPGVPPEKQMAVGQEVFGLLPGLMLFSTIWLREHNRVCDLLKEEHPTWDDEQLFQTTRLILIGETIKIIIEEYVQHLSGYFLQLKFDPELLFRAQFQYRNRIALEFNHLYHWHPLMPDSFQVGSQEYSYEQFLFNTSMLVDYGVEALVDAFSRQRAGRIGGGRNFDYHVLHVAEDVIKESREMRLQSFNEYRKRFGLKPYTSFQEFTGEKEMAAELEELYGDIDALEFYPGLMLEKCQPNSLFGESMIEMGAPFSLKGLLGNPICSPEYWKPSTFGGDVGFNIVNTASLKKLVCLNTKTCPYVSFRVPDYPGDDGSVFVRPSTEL
The assay can be described thus: In vitro inhibitory activity against rat polymorphonuclear leukocyte Prostaglandin G/H synthase. The format is functional. The gist of the method: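 Glycogen-elicited peritoneal PMNs from Sprague-Dawley rats were homogenized at 0 °C in 0.1 M Tris-HCl pH 8.2 with 10 μM NDGA. Compound (DMSO ≤0.1%) was preincubated 5 min at 37 °C, then 8 μM [14C]arachidonic acid with 4 mM glutathione and epinephrine was added for 10 min. TxB2 and PGF2α were measured by TLC and scintillation counting.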

Assay [1] addresses T2, Arachidonate 12-lipoxygenase (Rattus norvegicus) (UniProt Q02759).
T2 sequence (whole entry): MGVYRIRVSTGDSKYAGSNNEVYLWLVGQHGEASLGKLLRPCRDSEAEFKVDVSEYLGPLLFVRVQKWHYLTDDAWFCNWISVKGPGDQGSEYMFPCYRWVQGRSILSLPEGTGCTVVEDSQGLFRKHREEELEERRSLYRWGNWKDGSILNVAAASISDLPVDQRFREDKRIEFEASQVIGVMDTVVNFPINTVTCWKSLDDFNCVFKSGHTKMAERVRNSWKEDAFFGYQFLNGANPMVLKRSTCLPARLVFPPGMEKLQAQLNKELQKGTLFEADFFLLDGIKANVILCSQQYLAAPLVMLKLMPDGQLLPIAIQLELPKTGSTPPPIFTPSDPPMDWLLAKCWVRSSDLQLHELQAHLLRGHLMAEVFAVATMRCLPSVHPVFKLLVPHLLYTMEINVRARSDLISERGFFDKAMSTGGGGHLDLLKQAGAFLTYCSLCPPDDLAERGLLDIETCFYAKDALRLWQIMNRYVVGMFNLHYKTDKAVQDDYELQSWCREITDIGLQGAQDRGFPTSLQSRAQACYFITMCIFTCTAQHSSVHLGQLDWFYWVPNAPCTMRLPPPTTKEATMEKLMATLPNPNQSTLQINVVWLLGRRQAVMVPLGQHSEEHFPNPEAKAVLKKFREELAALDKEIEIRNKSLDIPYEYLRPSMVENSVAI
The assay can be described thus: In vitro inhibitory activity against rat platelet 12-lipoxygenase at 100 uM. The gist of the method: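 Cell-free cytosolic 12-lipoxygenase from Sprague-Dawley rat platelets (0.4 mg/mL), preincubated 5 min at 30 °C with compound in DMSO (≤0.1% final), 25 mM Tris pH 7.4, 1 μM indomethacin, 100 μM glutathione; reaction started with 6 μM [14C]arachidonic acid and quenched with citric acid/NDGA after 3 min. 12-HETE isolated by TLC and counted by scintillation; % inhibition, duplicate.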

Assay [2] deals with T3, Polyunsaturated fatty acid 5-lipoxygenase (Homo sapiens) (UniProt P09917).
T3 sequence (whole entry): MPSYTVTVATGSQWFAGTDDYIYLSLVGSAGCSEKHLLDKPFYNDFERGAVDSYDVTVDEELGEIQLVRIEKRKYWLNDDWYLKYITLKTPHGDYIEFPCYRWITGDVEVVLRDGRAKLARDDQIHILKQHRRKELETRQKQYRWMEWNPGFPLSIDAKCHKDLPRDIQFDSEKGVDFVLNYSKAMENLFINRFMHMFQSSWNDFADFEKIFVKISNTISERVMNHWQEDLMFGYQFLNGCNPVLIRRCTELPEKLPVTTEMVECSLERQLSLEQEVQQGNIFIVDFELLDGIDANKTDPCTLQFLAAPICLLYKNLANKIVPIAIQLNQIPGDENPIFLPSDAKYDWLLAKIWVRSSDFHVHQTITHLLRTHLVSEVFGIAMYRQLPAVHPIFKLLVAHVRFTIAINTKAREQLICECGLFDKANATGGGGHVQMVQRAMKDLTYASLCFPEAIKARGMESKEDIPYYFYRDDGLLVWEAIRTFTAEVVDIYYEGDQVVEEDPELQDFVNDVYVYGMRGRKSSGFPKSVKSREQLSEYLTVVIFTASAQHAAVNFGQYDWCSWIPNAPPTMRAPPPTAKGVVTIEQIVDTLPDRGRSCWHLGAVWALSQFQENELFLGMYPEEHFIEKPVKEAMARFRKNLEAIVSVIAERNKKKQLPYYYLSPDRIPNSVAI
The assay can be described thus: In vitro inhibitory activity against polymorphonuclear leukocyte 5-lipoxygenase in human cell at 1 uM. In short, it runs like this: (§1)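 PMNs from venous blood of healthy volunteers, isolated by dextran sedimentation and Percoll gradient (>90% pure) and held in Ca/Mg PBS with 1 mg/mL glucose and 1 μM indomethacin. Challenged with calcium ionophore and [14C]arachidonic acid for 3 min. 5-HETE measured by TLC and scintillation counting; IC50 read graphically.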

Another assay concerns Mus musculus. Put plainly: In vivo inhibition of mouse ear inflammation. The format is functional. Further details: concentration or dose not given beside the values. In short, it runs like this: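 Compound or ethanol vehicle applied topically to one ear of male DBA/2J mice 60 min before arachidonic acid (2 mg/ear). […] Groups of 5 mice.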
In a further assay the test system is Cavia porcellus. The assay can be described thus: In vivo inhibitory activity against guinea pig systemic anaphylaxis when administered a compound dose (200 mg/kg) perorally. Type of assay: functional. The following applies: po. The gist of the method: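 Male Hartley guinea pigs sensitised ip with ovalbumin (2.7 mg/kg) plus LPS adjuvant, then challenged 2 weeks later with 1% ovalbumin aerosol for 30 s. Pretreated with pyrilamine, indomethacin and propranolol 20 min before challenge. Compound given in PEG 400 1 h before challenge.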

Assay [3] concerns the target T4, Polyunsaturated fatty acid 5-lipoxygenase (Rattus norvegicus) (UniProt P12527).
T4 sequence (whole entry): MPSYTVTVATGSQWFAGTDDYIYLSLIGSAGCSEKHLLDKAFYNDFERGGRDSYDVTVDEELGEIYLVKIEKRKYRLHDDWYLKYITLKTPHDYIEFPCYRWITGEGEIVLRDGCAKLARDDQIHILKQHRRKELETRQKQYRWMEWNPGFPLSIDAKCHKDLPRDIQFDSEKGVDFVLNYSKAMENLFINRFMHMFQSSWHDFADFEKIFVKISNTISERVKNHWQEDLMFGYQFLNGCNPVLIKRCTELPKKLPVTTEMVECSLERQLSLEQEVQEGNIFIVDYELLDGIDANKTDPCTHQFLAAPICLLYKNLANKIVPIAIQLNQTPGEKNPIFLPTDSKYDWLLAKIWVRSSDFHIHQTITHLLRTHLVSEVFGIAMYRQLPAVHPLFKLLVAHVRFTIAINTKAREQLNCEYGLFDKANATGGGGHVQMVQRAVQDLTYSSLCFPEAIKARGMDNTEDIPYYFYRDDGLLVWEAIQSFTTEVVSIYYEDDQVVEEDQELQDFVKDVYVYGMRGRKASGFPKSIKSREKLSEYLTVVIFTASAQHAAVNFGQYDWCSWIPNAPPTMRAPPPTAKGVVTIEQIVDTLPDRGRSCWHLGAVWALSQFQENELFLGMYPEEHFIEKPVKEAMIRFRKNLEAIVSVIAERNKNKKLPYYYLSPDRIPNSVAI
The assay can be described thus: In vitro inhibitory activity against polymorphonuclear leukocyte 5-lipoxygenase in rat cell at 3 uM. The gist of the method:
(§2)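 Intact glycogen-elicited peritoneal PMNs pooled from 4–5 Sprague-Dawley rats (250 g), preincubated 5 min at 30 °C with compound in DMSO (≤0.1% final) plus 1 μM indomethacin. Challenge with [14C]arachidonic acid (4 μM) and A23187 (0.8 μM) for 3 min. Extraction, TLC, 5-HETE by scintillation counting.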

Assay [4] concerns the target T5, Polyunsaturated fatty acid 5-lipoxygenase (Homo sapiens, UniProt P09917).
T5 sequence (P09917 whole entry): T3 sequence (whole entry)
Put plainly: In vitro inhibition of polymorphonuclear leukocyte derived human 5-lipoxygenase. The gist of the method: as §1

Assay [5] has as its target T6, Polyunsaturated fatty acid 5-lipoxygenase (Rattus norvegicus, UniProt P12527).
T6 sequence (P12527 whole entry): T4 sequence (whole entry)
Put plainly: In vitro inhibition of rat polymorphonuclear leukocyte 5-lipoxygenase. The gist of the method:
as §2

Assay [6] deals with Cyclooxygenase (Rattus norvegicus) (UniProt P35355+Q63921). Put plainly: In vitro inhibitory activity against rat polymorphonuclear leukocyte Prostaglandin G/H synthase at 10 uM. The format is protein assay. In short, it runs like this: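 Homogenate of glycogen-elicited rat peritoneal PMNs in 0.1 M Tris-HCl pH 8.2 with 10 μM NDGA, preincubated 5 min at 37 °C with compound (≤0.1% DMSO). [14C]arachidonic acid (8 μM) added with 4 mM glutathione and epinephrine; 10 min reaction. TxB2 and PGF2α separated by TLC and counted.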

Broadly, the IC50 is the concentration at which inhibition is half-maximal. The inhibition is the drop in the measured response relative to a control, in per cent. For the compound `O=C(c1ccc(OCc2ccccc2)cc1)N(O)CCc1ccccc1`, the IC50 at Cyclooxygenase came out at 75000 nM. Further, the inhibition in assay [1] was less than 10%.

The term Inhibition denotes the relative decrease from the control value, in per cent. As a reminder, the inhibition in vivo is the share of the control response that was lost under treatment. Regarding `O=C(CCCc1ccccc1)NO` [PHENYLBUTYRYLHYDROXAMIC ACID], the inhibition was -8% in [2] and 11% in assay [3]. In addition, the Inhibition in the assay with Mus musculus is 28%. Further, the inhibition in vivo at 200 mg/kg in the assay with Cavia porcellus worked out at 11%.

Consider `CCCN(O)C(=O)Cc1ccc(OCc2ccccc2)cc1`, for which the IC50 against Cyclooxygenase came out at 30000 nM; in assay [4], 160 nM; in assay [5], 100 nM. The compound further yielded an Inhibition in the assay on Mus musculus of 82%. Also, in the assay on Cavia porcellus, the inhibition in vivo at 200 mg/kg amounted to 0%.

`CC(c1ccccc1)N(O)C(=O)Cc1ccc(OCc2ccccc2)cc1` (stereo not drawn): in assay [6], the inhibition amounted to 38%. In the assay on Mus musculus, this compound displayed an Inhibition of 47%.
